Compound activity from PubChem.
An excerpt weighted towards active compounds, which were near 1.9% of everything screened.
Runt-CBFb FRET: inhibitors of RUNX1 Runt–CBFb binding, primary screen, biochemical, FRET, Cerulean-Runt, Venus-CBFb, uHTS. AID 1496, 2009. inhibition, % at 20 µM. Cerulean-Runt/Venus-CBFb FRET ratio 530/480, 1 h. 220,000 compounds, 0.46% hits;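 active means inhibition over about 50% at 20 µM in the single-dose screen, limit read from the data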
Target sequence (Q01196 whole entry, looked up): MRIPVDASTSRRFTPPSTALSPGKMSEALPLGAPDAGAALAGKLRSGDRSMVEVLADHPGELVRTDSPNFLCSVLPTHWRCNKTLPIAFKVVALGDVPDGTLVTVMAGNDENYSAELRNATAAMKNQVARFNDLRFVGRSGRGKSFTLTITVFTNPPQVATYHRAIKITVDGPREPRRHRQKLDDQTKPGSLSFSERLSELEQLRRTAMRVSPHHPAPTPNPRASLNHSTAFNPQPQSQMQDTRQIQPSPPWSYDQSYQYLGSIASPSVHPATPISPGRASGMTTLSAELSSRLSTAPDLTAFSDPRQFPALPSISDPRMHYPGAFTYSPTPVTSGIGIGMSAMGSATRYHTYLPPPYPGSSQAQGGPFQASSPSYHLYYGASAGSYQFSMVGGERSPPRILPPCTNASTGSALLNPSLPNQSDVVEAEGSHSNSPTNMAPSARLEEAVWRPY
Target sequence (Q13951 whole entry, looked up): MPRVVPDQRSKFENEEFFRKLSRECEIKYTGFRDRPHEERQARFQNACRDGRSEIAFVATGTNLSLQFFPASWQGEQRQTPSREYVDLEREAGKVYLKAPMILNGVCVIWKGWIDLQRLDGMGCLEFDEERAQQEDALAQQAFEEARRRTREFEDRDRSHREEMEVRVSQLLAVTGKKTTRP
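Assay system: Cerulean-Runt domain fusion protein, energy donor; Signal: fluorescence energy transfer, 422 nm excitation, 530/480 nm emission; Timing: 1 h compound exposure, room temperature; Control set: unlabeled CBFb; Medium: Tris buffer pH 7.5 with salts and BSA; Compound: single test concentration of 20 µM, 1% DMSO final; Probe or stimulus: Venus-CBFb 100 nM.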
Runt-SMMHC FRET: inhibitors of RUNX1 Runt–CBFb-SMMHC binding, primary screen, biochemical, FRET, Cerulean-Runt, Venus-CBFb-SMMHC, uHTS. Runt-related transcription factor 1 (Homo sapiens) + Core-binding factor subunit beta …. Cerulean-Runt/Venus-CBFb-SMMHC FRET ratio 530/480, 1 h. inhibition, % at 20 µM. 220,000 compounds, 0.74% hits;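 active means mean inhibition across duplicate retests at 20 µM reaching about 50%, limit read from the data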;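 further: inhibitors lower the FRET ratio by blocking Runt binding to CBFb-SMMHC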
RanGTP-Impb inh: inhibitors of RanGTP-importin-beta interaction, primary screen, biochemical, FRET, CFP-Ran, YFP-importin-beta, homogeneous. Ran GTPase (GTP-bound) - importin-beta complex. cell-free CFP-Ran/YFP-importin-beta FRET ratio. inhibition, % (test concentration not listed). 300,000 compounds, 1.1% hits;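 active means more than half of the replicate wells show a fall in the fluorescence ratio signal beyond about 16%, limit read from the data, passing the limit was not always enough; inconclusive means exactly half of the replicate wells pass the set limit; inactive means fewer than half of replicates pass the limit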
Hck Nef HTS: inhibitors of Nef-activated human Hck kinase, primary screen, biochemical, Z-Lyte FRET, 384-well, Hck-YEEI; Tyrosine-protein kinase HCK (Homo sapiens), P08631; Recombinant Hck-YEEI plus Nef, Z-Lyte FRET kinase assay; inhibition, % at 20 µM; 220,000 compounds, 0.68% hits; AID 463187, 2010;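 active means Hck-Nef kinase inhibition above about 50%, limit read from the data; inactive means inhibition below that limit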
Numbers stand for hits; – = inactive; ? = inconclusive; · = no result given.

SMILES	Runt-CBFb FRET	Runt-SMMHC FRET	RanGTP-Impb inh	Hck Nef HTS
N=c1c(S(=O)(=O)c2ccccc2)cc2c(=O)n3ccccc3nc2n1Cc1cccnc1	·	·	122.3	·
Cc1ccccc1-c1nc(-c2ccc(NC(=O)c3ccc4c(c3)OCO4)cc2)no1	–	–	–	–
O=C(O)C1Nc2c(O)cc(Cl)c([N+](=O)[O-])c2C2C=CCC12 (stereo unspecified)	–	–	–	70
CN(C)CCCN1C(=O)C(O)=C(C(=O)c2cc3ccccc3o2)C1c1ccccc1 (stereo unspecified)	–	–	–	–
CN1CCc2c(sc(NC(=O)C3CCCN3S(=O)(=O)c3ccc(Cl)s3)c2C(N)=O)C1 (stereo unspecified)	·	·	164	·
COc1ccc(OC)c(N(CC(=O)N2CCCC2)S(=O)(=O)c2ccc(OC)c(OC)c2)c1	–	–	–	–
CCOc1cc2nc3c4ccccc4n(C)c3nc2cc1OCC	–	–	38.1	–
N#Cc1ccc(N2C(=O)[C@@H]3C(C(=O)c4cnccn4)=NN[C@@H]3C2=O)cc1	–	–	–	–
Cc1cc(Nc2ccc(O)cc2)n2c(nc3ccccc32)c1C#N	–	–	–	–
Nc1cccc2c1C(=O)N(C(=O)c1ccc(Cl)c(S(=O)(=O)N3CCCCCC3)c1)C2=O	–	62	20	–
O=C1CC(c2ccc(Cl)cc2)c2c(O)cc(O)cc2O1 (stereo unspecified)	·	·	–	·
CC(=O)NC1(C(F)(F)F)NC(=O)N(CCc2ccccc2)C1=O (stereo unspecified)	·	·	–	·
O=C1/C(=C\c2ccccn2)SC(=S)N1c1ccc(S(=O)(=O)Nc2nccs2)cc1	–	–	–	–
CC(=O)Oc1c(-c2ccco2)oc2ccccc2c1=O	–	92.4	–	–
COc1ccccc1N1CCN(C2CCCN(C(=O)CN3CCCC3=O)C2)CC1 (stereo unspecified)	·	·	–	·
CCN(CC)CCCC(C)Nc1c2ccc(Cl)cc2nc2ccc(OC)cc12 (stereo unspecified)	–	85	·	·
CCCCc1cc(=O)oc2c(CN(C)C)c(O)ccc12	–	106.8	–	83.0
CC(C)(C)[C@H]1C=C(C(=O)NCc2nc3ccccc3[nH]2)O[C@@H](OCc2ccc(CO)cc2)C1	–	–	–	–
CCc1nn(-c2ccccc2)c2c1-c1cc(OC)c(OC)cc1C1(N2)C(=O)Nc2ccccc21 (stereo unspecified)	–	–	31	–
CCCCOc1ccccc1C1C(C(=O)OC)=CN(CC)C=C1C(=O)OC	–	–	107	62
Cc1ccc(S(=O)(=O)NC(C(=O)Oc2ccc3c(C)c(Cl)c(=O)oc3c2)c2ccccc2)cc1 (stereo unspecified)	64	59	72	88
O=C(CSC1CS(=O)(=O)c2cc([N+](=O)[O-])ccc21)NNC(=O)c1ccccc1 (stereo unspecified)	–	–	18	–
Cc1ccc(O)c(C(=O)c2coc(=N)c(C(=O)NC(C)C)c2)c1	–	–	–	–
COC(=O)C1=CN(C)C=C(C(=O)OC)C1c1ccccc1Cl	–	83	87	70
COc1ccc(-n2c(SCC(=O)Nc3ccccc3)nc3c(c2=O)SCC3)cc1	–	–	–	–
SMILES	Runt-CBFb FRET	Runt-SMMHC FRET	RanGTP-Impb inh	Hck Nef HTS
CCOc1ccc(-n2c(=O)c3c(C)c(C(=O)N(C)C)sc3n(CC(=O)Nc3ccccc3F)c2=O)cc1	–	–	19	–
Cc1ccc2nc(NCC(N)=O)nc(-c3ccccc3)c2c1	–	–	20	–
Cc1cc(/C=C2\Cc3ccccc3C2=O)c(C)n1-c1ccccc1	–	–	23	–
CN1CCc2c(sc(NC(=O)c3ccc(S(=O)(=O)N4CCCC4)cc3)c2C(N)=O)C1	·	·	41	·
O=C1Nc2ccccc2C(=O)N2C[C@@H](O)C[C@H]12	·	·	–	·
Cc1cc(C)c2cc(CN(CCO)Cc3nnnn3Cc3ccc(F)cc3)c(=O)[nH]c2c1	–	–	–	–
CCCCCNc1nc(NCCCO)c(C#N)c2c1CN(C)CC2	–	79	146	–
CS(=O)(=O)c1ccccc1-c1nnc(NC(=O)c2cccc(N3C(=O)CCC3=O)c2)o1	·	·	–	·
O=C(CNC(=S)N(Cc1ccccc1)Cc1cccnc1)NC1CCCC1	–	–	–	–
Cc1csc(NC(=O)CSc2nc(C)cs2)n1	–	–	–	–
COc1ccc(NC(=O)c2cc3c(=O)n4ccccc4nc3n2C)cc1OC	–	–	–	–
O=c1cc(N2CCC3(CC2)OCCO3)[nH]c(=O)n1C1CCCCC1	–	–	–	–
O=c1[nH]c(C2CCN(S(=O)(=O)c3ccc(F)cc3)CC2)nc2c1nnn2Cc1ccc2c(c1)OCCO2	·	·	19.3	·
Cc1ccc(C)c(NC(=O)c2nnn(Cc3ccccc3)c2N)c1	–	–	168	–
NC(=O)CC(NC(=O)Cc1cccc2ccccc12)c1ccc(NCC2CC2)c([N+](=O)[O-])c1 (stereo unspecified)	–	–	–	–
Cc1ccc(-n2c(O)c(/C=N/Nc3ccc(S(=O)(=O)N4CCOCC4)cc3[N+](=O)[O-])c3ccccc3c2=O)c(C)c1	–	–	–	–
Cc1cc(C)c2c(n1)nn1c(NCCOCCO)cc(C)nc21	–	72	38	51
Nc1cccc2c1C(=O)N(C(=O)/C=C/c1ccc(F)cc1)C2=O	–	86	–	–
CNC(=O)c1c(NC(=O)c2ccc(S(=O)(=O)N3CCCc4ccccc43)cc2)sc2c1CCN(C)C2	–	–	28	–
C=CCn1c2ccccc2c(=O)c2cc(C#Cc3ccsc3)ccc21	·	·	24	·
COc1ccccc1OCC(=O)Nc1ccc(S(=O)(=O)N(C)c2ccccc2)cc1	·	·	–	·
Oc1ccccc1N1CCN(CC(O)COCc2ccccc2Cl)CC1 (stereo unspecified)	–	–	–	–
CCCCn1c(-c2ccc(Cl)cc2)nc2c(=O)n(C)c(=O)[nH]c21	–	50	·	–
CC1=NN2C(=N)/C(=C\c3cc(C)n(-c4ccccc4)c3C)C(=O)N=C2S1	–	–	39	–
Cn1c(SCc2ccccc2F)nnc1-c1cnccn1	–	–	–	–
SMILES	Runt-CBFb FRET	Runt-SMMHC FRET	RanGTP-Impb inh	Hck Nef HTS
CC(C)(C)C(=O)Nc1sc2c(c1C#N)CCN(Cc1ccccc1)C2	·	·	150	·
COc1ccccc1C(=O)NC(=S)Nc1ccccc1N1CCCC1	·	·	–	·
Cc1cccc2c(N)c3c(nc12)CCCC3 (tested in a mixture with another compound)	–	–	·	–
O=c1c(/C=C(\O)c2ccccc2)nc2ccccc2n1-c1ccccc1	–	–	72	–
OCCN1CN=C(Nc2nc3ccccc3s2)NC1	–	–	–	–
c1ccc(-c2cn3nc4c(nc3n2)CCCC4)cc1	–	–	83	–
CCCCc1cc(=O)oc2cc(O)ccc12	–	86	–	115
COCCCNc1nc2c(c(=O)n(Cc3ccc(F)cc3)c(=O)n2C)n1C	·	·	–	·
